Consider 1 compound from ChEMBL document CHEMBL4725371, “A Novel Redox Modulator Induces a GPX4-Mediated Cell Death That Is Dependent on Iron and Reactive Oxygen Species” (J Med Chem, 2020).

By IC50 is commonly meant the concentration that inhibits the measured activity by half. A higher IC50 goes with lower potency. In general, half-life refers to the time needed for the level to fall by half in the phase considered. High values mean slow decline, low ones rapid decline.

Calls of active or inactive are those of the source. Some results are limits rather than exact numbers.

Data set [1] deals with MIA PaCa-2. Nature of the data set: Induction of reactive oxygen species in human MIA PaCa-2 cells at 5 to 10 uM measured after 30 mins in presence of N-acetylcysteine by CM-H2DCFDA dye based fluorescence assay. Format: functional, cell-based. The conditions noted are these: dose microM 5-10, time 30.0 min. The method, boiled down:
(§1)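 1.8 × 10⁴ cells per well were attached overnight, then loaded with 10 μM CM-H2DCFDA in HBSS for 40 min at 37 °C and washed. Compounds were added in HBSS. Fluorescence was read at Ex 483 / Em 530 nm. TBHP was the positive control. NAC at 3 mM was used where stated.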

Data set [2] concerns MIA PaCa-2. The experiment in a line: Cytotoxicity against human MIA PaCa-2 cells measured after 72 hrs by MTT assay. Type of data set: functional, cell-based. As to conditions: MIA PaCa-2, 72 h. Summed up: (§2)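 Cells were kept in RPMI 1640 with 10% FBS at 37 °C, 5% CO₂, under 35 passages. Cells were seeded, attached overnight and treated with compound or DMSO for 72 h. MTT was added at 0.3 mg/mL for 3 h, then dissolved in DMSO and read as absorbance at 570 nm. IC50 was fitted from the curve. Values are mean ± sd of three independent experiments.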

A short description of data set [3]: Half life in mouse liver microsomes at 10 uM in presence of NADPH by LC-MS/MS analysis. Type of data set: ADME, Microsome. As to conditions: microsomes, 10 µM. Summed up:
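Compound (10 μM working solution in 0.1 M phosphate buffer with 3.3 mM MgCl₂) was incubated with mouse liver microsomes and NADPH. Verapamil served as reference. Samples were taken at 0, 5, 10, 15, 30, 45 and 60 min and centrifuged at 3500 g. Supernatant was run by LC-MS/MS. t1/2 came from the slope of ln(peak area ratio) against time.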
A general note: Liver microsomes are a subcellular fraction often used to study metabolism.

Data set [4] relates to CT26. Nature of the data set: Antitumor activity against mouse CT26 cells implanted in Balb/c mouse assessed as tumor shrinkage at 10 mg/kg, iv administered three times weekly for 17 days measured 4 hrs post-last dose. Format: functional, organism-based. As to conditions: time 17.0 day. The method, boiled down:
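Female Balb/c mice aged 5–6 weeks, implanted subcutaneously in right flank with 1 × 10⁶ CT-26 cells in DPBS. Dosing began 7 days later with randomisation (n = 5/group, mean tumour 97–117 mm³). IV dosing was 3 times weekly and IP dosing was given. Vehicle control given daily IP. Mice were euthanised four hours post-dose after 17 days of dosing.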

Data set [5] in a line: Drug level in CD-1 mouse colon at 20 mg/kg, po measured after 1 hr by LC-MS/MS analysis. Format: ADME, organism-based. As to conditions: in vivo. The method, boiled down: (§3)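 Mice received 20 mg/kg PO or 10 mg/kg IV. Organs were collected after 1 h and homogenised in five-fold dissociation solvent. Homogenate was mixed with acetonitrile and internal standard and centrifuged at 3500 g for 10 min. Supernatant was analysed by LC-MS.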

Data set [6] can be described thus: Drug metabolism in CD-1 mouse plasma assessed as hydroxylation at 20 mg/kg, po measured after 15 mins by LC-MS/MS analysis. Type of data set: ADME, organism-based. The conditions noted are these: in vivo, 0.25 h.
Data set [7] concerns MIA PaCa-2. Nature of the data set: Induction of reactive oxygen species in human MIA PaCa-2 cells at 5 to 10 uM measured up to 4 hrs by CM-H2DCFDA dye based fluorescence assay. Type of data set: functional, cell-based. As to conditions: dose microM 5-10, time hrs <=4. Summed up: as §1
In data set [8] the test system is MIA PaCa-2. The experiment in a line: Down regulation of LRPPRC expression in human MIA PaCa-2 cells at 3 times IC50 measured after 4 hrs by proteomics analysis. Format: functional, cell-based.
Data set [9] deals with T1, Phospholipid hydroperoxide glutathione peroxidase GPX4 (Homo sapiens) (UniProt P36969).
T1 sequence (whole entry): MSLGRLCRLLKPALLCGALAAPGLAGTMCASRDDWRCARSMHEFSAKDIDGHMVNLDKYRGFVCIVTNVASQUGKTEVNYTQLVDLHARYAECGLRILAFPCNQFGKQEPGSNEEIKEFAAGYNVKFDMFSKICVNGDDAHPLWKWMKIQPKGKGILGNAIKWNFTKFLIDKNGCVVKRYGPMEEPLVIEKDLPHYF
The experiment in a line: Binding affinity to GPX4 in human PANC-1 cells assessed as protein destabilization by measuring reduction in melting temperature at 100 uM measured after 1 hr by thermal shift assay. Format: cell-based.

Data set [10] deals with MIA PaCa-2. The experiment in a line: Down regulation of PNPT1 expression in human MIA PaCa-2 cells at 3 times IC50 measured after 4 hrs by proteomics analysis. Type of data set: functional, cell-based.
Data set [11] in a line: Drug level in CD-1 mouse colon at 10 mg/kg, iv measured after 1 hr by LC-MS/MS analysis. As to conditions: in vivo. Type of data set: ADME, organism-based. Summed up: as §3
Data set [12] in a line: Drug metabolism in CD-1 mouse plasma assessed as hydroxylation at 10 mg/kg, iv measured after 15 mins by LC-MS/MS analysis. Type of data set: ADME, organism-based. The conditions noted are these: in vivo, 0.25 h.
Data set [13] in a line: Plasma concentration in CD-1 mouse at 10 mg/kg, ip measured after 7 hrs by LC-MS/MS analysis. Format: ADME, organism-based. Summed up:
(§4)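 CD-1 mice dosed IP at 10 mg/kg or PO at 20 mg/kg, n=2 per route. Blood taken with heparinized pipettes at 0.5, 2, 4 and 7 h and spun at 15,000 rpm for 10 min. Plasma stored at −80 °C, then measured by LC-MS/MS.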

Data set [14] relates to PANC-1. The experiment in a line: Cytotoxicity against human PANC-1 cells measured after 72 hrs by MTT assay. As to conditions: PANC-1, 72 h. Type of data set: functional, cell-based. The method, boiled down:
as §2

A short description of data set [15]: Half life in mouse plasma at 500 uM by LC-MS/MS analysis. Format: ADME, cell-free. The method, boiled down: (§5)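 Compound (500 μM DMSO stock) was added at 1 μL per 500 μL pooled plasma. Samples were taken at 0, 0.17, 0.5, 1, 2 and 4 h and centrifuged at 3500 g for 10 min. Supernatant was run by LC-MS/MS. t1/2 came from the slope of ln(compound/internal standard peak area) against time.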

Data set [16] is described as follows: Half life in human plasma at 500 uM by LC-MS/MS analysis. Format: ADME, cell-free. The method, boiled down:
as §5

Data set [17] deals with MIA PaCa-2. Nature of the data set: Cytotoxicity against human MIA PaCa-2 cells transfected with GPX4 siRNA measured after 72 hrs by MTT assay. Format: functional, cell-based. On the technique in general: Tetrazolium assays rely on reduction of a dye to a coloured formazan, in cell work by metabolically active cells.
The subject of data set [18] is BXPC-3. Nature of the data set: Cytotoxicity against human BXPC-3 cells measured after 72 hrs by MTT assay. The conditions noted are these: BXPC-3, 72 h. Format: functional, cell-based. The method, boiled down:
as §2

Data set [19] can be described thus: Plasma concentration in CD-1 mouse at 20 mg/kg, po measured after 7 hrs by LC-MS/MS analysis. Format: ADME, organism-based. The method, boiled down: as §4
Data set [20] concerns MIA PaCa-2. Nature of the data set: Induction of ferroptosis in human MIA PaCa-2 cells assessed as increase in lipid peroxidation measured after 24 hrs by C11-BODIPY dye based fluorescence assay. Type of data set: functional, cell-based. Summed up:
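MIA PaCa-2 cells were treated for the set time, then given 10 μM C11-BODIPY for 30 min at 37 °C and washed. Fluorescence was read at 581/591 nm (reduced dye) and 488/510 nm (oxidized dye). The intensity ratio was compared by unpaired t-test.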

Consider `CC1=C(Nc2ccc(N3CCN(C)CC3)cc2)C(=O)c2cncnc2C1=O`, for which the outcome in data set [1] and in [17] was inactive. The IC50 in data set [2] came to 3630 nM; in data set [14] it was 380 nM; in data set [18], 870 nM. Moreover, in data set [3], the t1/2 is 0.743 h. In addition, the outcome in data set [4], in data set [7], in data set [8] and in data set [10] was Active. In addition, the Drug uptake in data set [5] and in data set [11] was 0.3 mg/kg in each case. Further, the Drug metabolism entry in data set [6] and in data set [12] was “Metabolite_Detected” in each case. The Activity entry in data set [9] and in data set [20] was “Dose-dependent effect” in each case. Besides, the concentration at 7 h in [13] turned out to be 6.7 ng/mL; in [19] it was 3.4 ng/mL. Besides, the half-life at 500 µM in [15] and in data set [16] was more than 2 h in each case.
